Source: ChEMBL document CHEMBL2384977, “Synthesis and biological evaluation of novel styryl benzimidazole derivatives as probes for imaging of neurofibrillary tangles in Alzheimer's disease” (Bioorg Med Chem, 2013)
Active and inactive are the calls of the source. The rule behind the calls is not given here.

Columns and labels:
Brain = test: Ratio of drug level in ddY mouse brain at 13.2 to 20.6 kBq, iv measured at 2 mins to drug level in ddY mouse brain at 13.2 to 20.6 kBq, iv measured at 60 mins; format: ADME, organism-based; settings: in vivo
In short: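 Tail-vein injection of the 125I tracer (13.2–20.6 kBq, saline with ethanol) into male 5-week-old ddY mice. The ratio is brain uptake (%ID/g) at 2 min divided by brain uptake at 60 min, from groups of 5 animals.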

[1] = 1-Octanol-PBS buffer partition coefficient, log P of the compound at 0.37 MBq after 2 mins by gamma counting analysis; format: physicochemical
[2] = molecular target: T1, Amyloid-beta precursor protein (Homo sapiens, UniProt P05067); test: Binding affinity to amyloid beta (1 to 42) in alzheimer disease patient brain by immunohistochemical staining analysis; settings: tested as the 125I-labelled form
T1 sequence (P05067 whole entry): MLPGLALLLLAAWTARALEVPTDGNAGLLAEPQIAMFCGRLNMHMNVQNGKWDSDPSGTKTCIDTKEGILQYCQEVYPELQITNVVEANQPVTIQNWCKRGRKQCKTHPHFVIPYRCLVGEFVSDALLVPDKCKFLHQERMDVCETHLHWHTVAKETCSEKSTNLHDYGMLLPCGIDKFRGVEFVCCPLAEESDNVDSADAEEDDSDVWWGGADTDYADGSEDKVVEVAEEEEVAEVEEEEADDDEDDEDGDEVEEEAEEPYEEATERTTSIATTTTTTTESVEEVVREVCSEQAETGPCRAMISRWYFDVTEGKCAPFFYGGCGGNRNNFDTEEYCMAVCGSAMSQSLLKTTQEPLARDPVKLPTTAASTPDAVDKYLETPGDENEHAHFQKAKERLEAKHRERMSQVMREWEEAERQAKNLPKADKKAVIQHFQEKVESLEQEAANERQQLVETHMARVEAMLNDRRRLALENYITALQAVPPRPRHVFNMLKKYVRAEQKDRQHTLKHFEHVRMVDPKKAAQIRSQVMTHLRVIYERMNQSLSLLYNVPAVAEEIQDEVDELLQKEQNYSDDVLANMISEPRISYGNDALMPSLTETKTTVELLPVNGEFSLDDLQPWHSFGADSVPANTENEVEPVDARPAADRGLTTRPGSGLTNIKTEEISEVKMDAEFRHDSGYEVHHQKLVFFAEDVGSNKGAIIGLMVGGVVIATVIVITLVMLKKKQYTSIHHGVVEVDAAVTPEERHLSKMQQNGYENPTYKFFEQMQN
In short: (§1)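 Autoradiography on 6-µm deparaffinized paraffin serial sections from an autopsy-confirmed AD case; control brain section also run. [125I]SBIM-3 (92.5 kBq/100 µL) for 1 h at room temperature, 50% EtOH for 2 h, water wash 30 s, then imaging plate exposure overnight. Labelling was compared with adjacent sections immunostained for phospho-tau (AT8) or Aβ1–42 (BC05).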

[3] = molecular target: T2, Microtubule-associated protein tau (Homo sapiens, UniProt P10636); test: Binding affinity to recombinant human tau (441 amino acid residues) aggregates expressed in Escherichia coli assessed as apparent dissociation constant after 30 mins by fluorescence spectroscopic analysis; settings: read-out: Kd(app)
T2 sequence (P10636 whole entry): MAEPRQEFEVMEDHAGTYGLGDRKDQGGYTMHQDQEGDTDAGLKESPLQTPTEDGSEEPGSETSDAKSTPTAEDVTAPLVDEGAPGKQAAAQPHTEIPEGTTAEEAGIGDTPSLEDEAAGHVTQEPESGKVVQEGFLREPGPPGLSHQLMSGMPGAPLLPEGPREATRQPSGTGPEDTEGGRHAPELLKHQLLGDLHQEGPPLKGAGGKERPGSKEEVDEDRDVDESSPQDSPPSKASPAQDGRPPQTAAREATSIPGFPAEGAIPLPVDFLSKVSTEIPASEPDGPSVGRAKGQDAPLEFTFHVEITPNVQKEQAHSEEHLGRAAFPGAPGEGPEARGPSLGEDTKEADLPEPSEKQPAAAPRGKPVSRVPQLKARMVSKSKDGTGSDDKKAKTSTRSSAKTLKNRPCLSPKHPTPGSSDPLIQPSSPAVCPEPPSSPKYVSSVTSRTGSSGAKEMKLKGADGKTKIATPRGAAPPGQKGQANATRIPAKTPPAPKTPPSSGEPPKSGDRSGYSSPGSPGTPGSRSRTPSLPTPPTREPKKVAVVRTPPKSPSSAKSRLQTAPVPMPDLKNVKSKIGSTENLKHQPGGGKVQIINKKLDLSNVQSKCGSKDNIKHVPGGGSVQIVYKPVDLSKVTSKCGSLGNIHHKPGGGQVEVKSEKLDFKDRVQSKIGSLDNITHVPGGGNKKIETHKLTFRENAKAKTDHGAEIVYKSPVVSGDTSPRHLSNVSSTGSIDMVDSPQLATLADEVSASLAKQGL
In short: (§2)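 Tau: human 441-aa tau expressed in E. coli, aggregated at 1 mg/mL in MES buffer pH 6.8 with 0.1 mg/mL heparin, 37 °C for 3 days with shaking. Abeta1-42 aggregated at 0.25 mg/mL in PBS pH 7.4, 37 °C for 42 h with shaking. Aggregates at final 10 µg/mL were incubated with ligand (final 0.02–10 µM) for 30 min at room temperature. Apparent Kd was taken from fluorescence saturation curves at ex 440 nm, em 510 nm (tau) or em 480 nm (Abeta). Mean ± SEM of six independent experiments.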

[4] = molecular target: T2, Microtubule-associated protein tau; test: Binding affinity to hyperphosphorylated tau protein in entorhinal cortex of alzheimer disease patient brain at 300 uM after 30 mins by fluorescence microscopic analysis; format: tissue-based
In short: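 Deparaffinized entorhinal cortex section from the same AD patient, incubated 30 min with ligand in 50% ethanol, then washed 30 s in ethanol. Imaged by fluorescence microscopy (excitation 450–490 nm, emission 510–560 nm). Spots were matched to Thioflavin S staining of the same patient's section.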

[5] = molecular target: T1, Amyloid-beta precursor protein; test: Binding affinity to amyloid beta (1 to 42) (unknown origin) aggregates assessed as apparent dissociation constant after 30 mins by fluorescence spectroscopic analysis; settings: read-out: Kd(app); in short: as §2
[6] = molecular target: T2, Microtubule-associated protein tau; test: Binding affinity to hyperphosphorylated tau protein in alzheimer disease patient brain by immunohistochemical staining analysis; settings: tested as the 125I-labelled form; in short: as §1
Homo sapiens = species: Homo sapiens; test: Selectivity ratio of Kd(app) for amyloid beta (1 to 42) (unknown origin) aggregates to Kd(app) for recombinant human tau (441 amino acid residues) aggregates
In short: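 Human 441-aa tau, expressed in E. coli, was aggregated at 1 mg/mL (MES pH 6.8, 0.1 mg/mL heparin, 37 °C, 3 days, shaking). Aβ1–42 was aggregated at 0.25 mg/mL (PBS pH 7.4, 37 °C, 42 h). Aggregates were incubated 30 min at room temperature with ligand, and fluorescence read at ex 440 nm, em 510 nm (tau) or 480 nm (Aβ). Apparent Kd came from saturation curves over six independent experiments, and the ratio is Kd(Aβ)/Kd(tau).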

## CNc1ccc(/N=N/c2nc3ccc([125I])cc3s2)cc1
Brain
  Ratio: 0.33

## CN(C)c1ccc(/N=N/c2nc3ccc([125I])cc3s2)cc1
[1]
  logP at 2 min: 3.84
Brain
  Ratio: 0.33

## Nc1ccc(/N=N/c2nc3ccc([125I])cc3s2)cc1
Brain
  Ratio: 0.3

## CN(C)c1ccc(/C=C/c2nc3ccc(I)cc3[nH]2)cc1
[2]
  Activity: Active
[3]
  Kd: 300 nM
[4]
  Activity: Active
[5]
  Kd: 820 nM
[6]
  Activity: Active
Homo sapiens
  Selectivity ratio: 2.73
